# Tested on: Fibroblast
# Assay: Multiplex assay against human fibroblast
# Type: toxicity, cell-based
# How it was run: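 Tubulin, mitochondrial-mass and membrane-permeability phenotypes are per cents of healthy-nucleus cells. Cells were gated by CellPathfinder machine learning into Hoechst high-intensity objects or normal cells, normal cells into healthy, pyknosed or fragmented nuclei, and pyknosed cells into mitotic or apoptotic. Before that, live cells stained at seeding with Hoechst33342, BioTracker Green Microtubule Cytoskeleton Dye, MitoTracker Red and Annexin V Alexa Fluor 680 were imaged on a CQ1 microscope at 37°C and 5% CO2 after compound addition.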
# [1] = 12 h, 1 µM, compound concentration 1 uM, replicate 1
# [2] = 12 h, 1 µM, compound concentration 1 uM, replicate 2
# [3] = 12 h, 10 µM, compound concentration 10 uM, replicate 1
# [4] = 12 h, 10 µM, compound concentration 10 uM, replicate 2
# [5] = 24 h, 1 µM, compound concentration 1 uM, replicate 1
# [6] = 24 h, 1 µM, compound concentration 1 uM, replicate 2
# [7] = 24 h, 10 µM, compound concentration 10 uM, replicate 1
# [8] = 24 h, 10 µM, compound concentration 10 uM, replicate 2
# [9] = 48 h, 1 µM, compound concentration 1 uM, replicate 1
# [10] = 48 h, 1 µM, compound concentration 1 uM, replicate 2
# [11] = 48 h, 10 µM, compound concentration 10 uM, replicate 1
# [12] = 48 h, 10 µM, compound concentration 10 uM, replicate 2
compound,measurement,setting,value
COc1ccccc1CN[C@H]1C2CCN(CC2)[C@H]1C(c1ccccc1)c1ccccc1 [CP-96345],Population Apoptotic (%),[1],64%
same,Population Fragmented Nuclei (%),[1],25%
same,Population Healthy Nuclei (%),[1],43%
same,Population Hoechst High Intensity Objects (%),[1],13%
same,Population Membrane Permeable-Phenotype (%),[1],27%
same,Population Mitochondria Different-Phenotype (%),[1],9%
same,Population Mitotic Cells (%),[1],35%
same,Population Normal (%),[1],86%
same,Population Pyknosed Nuclei (%),[1],30%
same,Population Tubulin-Different-Phenotype (%),[1],52%
same,Total Cell Count,[1],146
same,Population Apoptotic (%),[2],66%
same,Population Fragmented Nuclei (%),[2],4%
same,Population Healthy Nuclei (%),[2],92%
same,Population Hoechst High Intensity Objects (%),[2],0%
same,Population Membrane Permeable-Phenotype (%),[2],4%
same,Population Mitochondria Different-Phenotype (%),[2],7%
same,Population Mitotic Cells (%),[2],33%
same,Population Normal (%),[2],100%
same,Population Pyknosed Nuclei (%),[2],3%
same,Population Tubulin-Different-Phenotype (%),[2],8%
same,Total Cell Count,[2],90
same,Population Apoptotic (%),[3],67%
same,Population Fragmented Nuclei (%),[3],29%
same,Population Healthy Nuclei (%),[3],45%
same,Population Hoechst High Intensity Objects (%),[3],13%
same,Population Membrane Permeable-Phenotype (%),[3],6%
same,Population Mitochondria Different-Phenotype (%),[3],44%
same,Population Mitotic Cells (%),[3],32%
same,Population Normal (%),[3],86%
same,Population Pyknosed Nuclei (%),[3],25%
same,Population Tubulin-Different-Phenotype (%),[3],84%
same,Total Cell Count,[3],129
same,Population Apoptotic (%),[4],50%
same,Population Fragmented Nuclei (%),[4],2%
same,Population Healthy Nuclei (%),[4],86%
same,Population Hoechst High Intensity Objects (%),[4],3%
same,Population Membrane Permeable-Phenotype (%),[4],1%
same,Population Mitochondria Different-Phenotype (%),[4],45%
same,Population Mitotic Cells (%),[4],50%
same,Population Normal (%),[4],96%
same,Population Pyknosed Nuclei (%),[4],10%
same,Population Tubulin-Different-Phenotype (%),[4],26%
same,Total Cell Count,[4],77
same,Population Apoptotic (%),[5],63%
same,Population Fragmented Nuclei (%),[5],26%
same,Population Healthy Nuclei (%),[5],49%
same,Population Hoechst High Intensity Objects (%),[5],15%
same,Population Membrane Permeable-Phenotype (%),[5],23%
same,Population Mitochondria Different-Phenotype (%),[5],8%
same,Population Mitotic Cells (%),[5],36%
same,Population Normal (%),[5],84%
same,Population Pyknosed Nuclei (%),[5],24%
same,Population Tubulin-Different-Phenotype (%),[5],41%
same,Total Cell Count,[5],161
same,Population Apoptotic (%),[6],54%
same,Population Fragmented Nuclei (%),[6],4%
same,Population Healthy Nuclei (%),[6],85%
same,Population Hoechst High Intensity Objects (%),[6],2%
same,Population Membrane Permeable-Phenotype (%),[6],1%
same,Population Mitochondria Different-Phenotype (%),[6],4%
same,Population Mitotic Cells (%),[6],45%
same,Population Normal (%),[6],97%
same,Population Pyknosed Nuclei (%),[6],9%
same,Population Tubulin-Different-Phenotype (%),[6],17%
same,Total Cell Count,[6],114
same,Population Apoptotic (%),[7],55%
same,Population Fragmented Nuclei (%),[7],41%
same,Population Healthy Nuclei (%),[7],43%
same,Population Hoechst High Intensity Objects (%),[7],22%
same,Population Membrane Permeable-Phenotype (%),[7],3%
same,Population Mitochondria Different-Phenotype (%),[7],41%
same,Population Mitotic Cells (%),[7],44%
same,Population Normal (%),[7],77%
same,Population Pyknosed Nuclei (%),[7],14%
same,Population Tubulin-Different-Phenotype (%),[7],86%
same,Total Cell Count,[7],156
same,Population Apoptotic (%),[8],40%
same,Population Fragmented Nuclei (%),[8],2%
same,Population Healthy Nuclei (%),[8],81%
same,Population Hoechst High Intensity Objects (%),[8],1%
same,Population Membrane Permeable-Phenotype (%),[8],2%
same,Population Mitochondria Different-Phenotype (%),[8],31%
same,Population Mitotic Cells (%),[8],60%
same,Population Normal (%),[8],98%
same,Population Pyknosed Nuclei (%),[8],16%
same,Population Tubulin-Different-Phenotype (%),[8],14%
same,Total Cell Count,[8],92
same,Population Apoptotic (%),[9],42%
same,Population Fragmented Nuclei (%),[9],30%
same,Population Healthy Nuclei (%),[9],60%
same,Population Hoechst High Intensity Objects (%),[9],14%
same,Population Membrane Permeable-Phenotype (%),[9],20%
same,Population Mitochondria Different-Phenotype (%),[9],3%
same,Population Mitotic Cells (%),[9],57%
same,Population Normal (%),[9],85%
same,Population Pyknosed Nuclei (%),[9],9%
same,Population Tubulin-Different-Phenotype (%),[9],29%
same,Total Cell Count,[9],169
same,Population Apoptotic (%),[10],50%
same,Population Fragmented Nuclei (%),[10],36%
same,Population Healthy Nuclei (%),[10],61%
same,Population Hoechst High Intensity Objects (%),[10],12%
same,Population Membrane Permeable-Phenotype (%),[10],25%
same,Population Mitochondria Different-Phenotype (%),[10],4%
same,Population Mitotic Cells (%),[10],50%
same,Population Normal (%),[10],87%
same,Population Pyknosed Nuclei (%),[10],2%
same,Population Tubulin-Different-Phenotype (%),[10],36%
same,Total Cell Count,[10],82
same,Population Apoptotic (%),[11],83%
same,Population Fragmented Nuclei (%),[11],36%
same,Population Healthy Nuclei (%),[11],58%
same,Population Hoechst High Intensity Objects (%),[11],25%
same,Population Membrane Permeable-Phenotype (%),[11],2%
same,Population Mitochondria Different-Phenotype (%),[11],36%
same,Population Mitotic Cells (%),[11],16%
same,Population Normal (%),[11],75%
same,Population Tubulin-Different-Phenotype (%),[11],61%
same,Total Cell Count,[11],172
same,Population Apoptotic (%),[12],25%
same,Population Fragmented Nuclei (%),[12],30%
same,Population Healthy Nuclei (%),[12],66%
same,Population Hoechst High Intensity Objects (%),[12],11%
same,Population Membrane Permeable-Phenotype (%),[12],24%
same,Population Mitochondria Different-Phenotype (%),[12],7%
same,Population Mitotic Cells (%),[12],75%
same,Population Normal (%),[12],88%
same,Population Pyknosed Nuclei (%),[12],4%
same,Population Tubulin-Different-Phenotype (%),[12],60%
same,Total Cell Count,[12],113

# Reference: ChEMBL document CHEMBL4689842, “EUbOPEN Chemogenomics Library wave 1” (2021)
